The M2OR odorant receptor database
Numbering of substitutions follows the chain as printed.

Tests used:
Conditions in all cases: stereoisomer not certain
OR6C65 (Homo sapiens) = target: T1, OR6C65 (Homo sapiens) (UniProt A6NJZ3)
T1 sequence (whole entry): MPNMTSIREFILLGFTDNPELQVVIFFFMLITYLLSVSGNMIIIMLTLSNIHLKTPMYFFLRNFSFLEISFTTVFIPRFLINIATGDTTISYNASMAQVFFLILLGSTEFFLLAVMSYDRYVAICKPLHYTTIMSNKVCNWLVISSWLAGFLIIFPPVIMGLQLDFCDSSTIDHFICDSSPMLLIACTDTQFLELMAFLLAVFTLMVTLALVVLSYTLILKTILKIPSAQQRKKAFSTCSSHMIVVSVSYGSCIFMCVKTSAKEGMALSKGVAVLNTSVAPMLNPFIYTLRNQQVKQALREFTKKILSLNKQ
How it was run: (§1)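 Values were gathered from published papers (main text and supplementary material), with extra details requested from the original authors when needed, and checked for typos and inconsistencies. Each receptor–molecule pair is called responsive (active) if the original authors judged the measured signal statistically different from baseline, and non-responsive (inactive) otherwise. Assay methods varied by source, often transient mammalian cell-line luciferase assays. Recorded details include cell line, G-protein, co-transfected protein and tags.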

OR6C68 (Homo sapiens) = target: T2, OR6C68 (Homo sapiens) (UniProt A6NDL8)
T2 sequence (whole entry): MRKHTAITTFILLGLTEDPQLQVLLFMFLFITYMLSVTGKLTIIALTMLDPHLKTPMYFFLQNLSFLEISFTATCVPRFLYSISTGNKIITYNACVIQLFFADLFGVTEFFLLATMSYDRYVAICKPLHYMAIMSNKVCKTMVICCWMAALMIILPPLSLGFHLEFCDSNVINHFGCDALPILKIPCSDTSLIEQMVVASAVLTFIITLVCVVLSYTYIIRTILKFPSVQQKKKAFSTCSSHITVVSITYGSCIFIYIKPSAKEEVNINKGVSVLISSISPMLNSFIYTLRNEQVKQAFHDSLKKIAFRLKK
How it was run: as §1

OR6C70 (Homo sapiens) = target: T3, OR6C70 (Homo sapiens) (UniProt A6NIJ9)
T3 sequence (whole entry): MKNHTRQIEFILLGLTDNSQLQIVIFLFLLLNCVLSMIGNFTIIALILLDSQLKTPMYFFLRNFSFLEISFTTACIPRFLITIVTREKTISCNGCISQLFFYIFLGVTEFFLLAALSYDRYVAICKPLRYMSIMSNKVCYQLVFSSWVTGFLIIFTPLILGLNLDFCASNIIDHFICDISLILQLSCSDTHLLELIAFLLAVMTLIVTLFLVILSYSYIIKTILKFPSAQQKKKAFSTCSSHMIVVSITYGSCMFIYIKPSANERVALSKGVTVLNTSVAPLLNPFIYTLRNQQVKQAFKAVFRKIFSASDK
How it was run: as §1

OR6C74 (Homo sapiens) = target: T4, OR6C74 (Homo sapiens) (UniProt A6NCV1)
T4 sequence (whole entry): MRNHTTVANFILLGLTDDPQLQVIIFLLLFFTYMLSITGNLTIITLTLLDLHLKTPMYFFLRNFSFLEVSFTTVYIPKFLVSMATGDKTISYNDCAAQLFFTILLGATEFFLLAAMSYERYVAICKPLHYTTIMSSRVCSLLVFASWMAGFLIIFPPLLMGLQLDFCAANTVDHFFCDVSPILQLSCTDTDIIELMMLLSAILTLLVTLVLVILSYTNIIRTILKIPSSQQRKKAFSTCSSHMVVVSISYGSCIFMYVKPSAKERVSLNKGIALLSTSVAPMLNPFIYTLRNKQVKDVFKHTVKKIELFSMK
How it was run: as §1

OR6C75 (Homo sapiens) = target: T5, OR6C75 (Homo sapiens) (UniProt A6NL08)
T5 sequence (whole entry): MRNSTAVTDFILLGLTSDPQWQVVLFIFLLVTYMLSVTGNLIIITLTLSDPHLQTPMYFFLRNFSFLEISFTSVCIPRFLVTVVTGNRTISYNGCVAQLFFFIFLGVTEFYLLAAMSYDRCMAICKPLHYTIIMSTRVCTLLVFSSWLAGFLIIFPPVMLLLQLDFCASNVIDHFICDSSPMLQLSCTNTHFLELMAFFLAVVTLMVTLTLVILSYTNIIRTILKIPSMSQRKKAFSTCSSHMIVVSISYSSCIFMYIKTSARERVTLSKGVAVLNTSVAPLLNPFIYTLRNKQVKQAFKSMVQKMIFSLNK
How it was run: as §1

OR6C76 (Homo sapiens) = target: T6, OR6C76 (Homo sapiens) (UniProt A6NM76)
T6 sequence (whole entry): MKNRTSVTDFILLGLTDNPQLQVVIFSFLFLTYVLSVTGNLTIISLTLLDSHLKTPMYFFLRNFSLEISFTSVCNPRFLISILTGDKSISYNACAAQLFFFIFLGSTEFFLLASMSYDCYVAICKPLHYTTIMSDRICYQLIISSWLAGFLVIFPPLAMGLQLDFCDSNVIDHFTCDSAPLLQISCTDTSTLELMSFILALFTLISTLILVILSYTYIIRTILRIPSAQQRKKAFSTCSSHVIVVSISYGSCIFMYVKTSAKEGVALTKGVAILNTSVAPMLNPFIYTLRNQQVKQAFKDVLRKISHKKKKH
How it was run: as §1

OR6F1 (Homo sapiens) = target: T7, OR6F1 (Homo sapiens) (UniProt Q8NGZ6)
T7 sequence (whole entry): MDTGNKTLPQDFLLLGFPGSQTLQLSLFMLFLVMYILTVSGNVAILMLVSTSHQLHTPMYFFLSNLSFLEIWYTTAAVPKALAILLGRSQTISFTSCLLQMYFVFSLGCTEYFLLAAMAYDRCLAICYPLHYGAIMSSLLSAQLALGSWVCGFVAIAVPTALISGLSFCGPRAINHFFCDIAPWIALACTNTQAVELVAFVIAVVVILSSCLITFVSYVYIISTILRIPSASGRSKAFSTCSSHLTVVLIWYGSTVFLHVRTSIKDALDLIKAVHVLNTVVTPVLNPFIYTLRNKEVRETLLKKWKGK
How it was run: as §1

OR6J1 (Homo sapiens) [1] = target: T8, OR6J1 (Homo sapiens) (UniProt Q8NGC5)
T8 sequence (whole entry): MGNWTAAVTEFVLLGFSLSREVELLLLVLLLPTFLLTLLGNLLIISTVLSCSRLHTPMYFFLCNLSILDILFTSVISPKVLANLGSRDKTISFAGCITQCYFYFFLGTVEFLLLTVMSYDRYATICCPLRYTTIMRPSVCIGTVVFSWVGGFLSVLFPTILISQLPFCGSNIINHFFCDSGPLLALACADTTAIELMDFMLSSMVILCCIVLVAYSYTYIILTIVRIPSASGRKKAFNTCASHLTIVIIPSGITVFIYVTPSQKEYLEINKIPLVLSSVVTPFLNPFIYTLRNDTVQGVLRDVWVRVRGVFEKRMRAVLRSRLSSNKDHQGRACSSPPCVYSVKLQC
How it was run: as §1

OR6K2 (Homo sapiens) = target: T9, OR6K2 (Homo sapiens) (UniProt Q8NGY2)
T9 sequence (whole entry): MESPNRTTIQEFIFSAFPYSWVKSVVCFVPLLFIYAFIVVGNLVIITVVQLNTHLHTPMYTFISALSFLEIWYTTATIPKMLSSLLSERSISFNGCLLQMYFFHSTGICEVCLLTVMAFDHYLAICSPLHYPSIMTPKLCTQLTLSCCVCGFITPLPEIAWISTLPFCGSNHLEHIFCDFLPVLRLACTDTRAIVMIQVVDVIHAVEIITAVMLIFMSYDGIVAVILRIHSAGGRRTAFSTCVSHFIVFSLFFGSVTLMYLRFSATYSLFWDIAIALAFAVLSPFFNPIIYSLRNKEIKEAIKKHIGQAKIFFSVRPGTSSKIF
How it was run: as §1

OR6K3 (Homo sapiens) = target: T10, OR6K3 (Homo sapiens) (UniProt Q8NGY3)
T10 sequence (whole entry): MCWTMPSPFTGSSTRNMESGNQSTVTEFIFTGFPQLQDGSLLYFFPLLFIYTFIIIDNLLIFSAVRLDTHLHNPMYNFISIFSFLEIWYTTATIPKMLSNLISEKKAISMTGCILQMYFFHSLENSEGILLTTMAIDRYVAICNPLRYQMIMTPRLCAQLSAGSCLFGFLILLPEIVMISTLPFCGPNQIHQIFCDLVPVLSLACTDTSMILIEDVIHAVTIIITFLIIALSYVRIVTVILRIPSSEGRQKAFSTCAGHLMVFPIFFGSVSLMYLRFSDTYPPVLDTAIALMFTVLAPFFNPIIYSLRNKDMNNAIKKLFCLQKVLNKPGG
How it was run: as §1

OR6K6 (Homo sapiens) = target: T11, OR6K6 (Homo sapiens) (UniProt Q8NGW6)
T11 sequence (whole entry): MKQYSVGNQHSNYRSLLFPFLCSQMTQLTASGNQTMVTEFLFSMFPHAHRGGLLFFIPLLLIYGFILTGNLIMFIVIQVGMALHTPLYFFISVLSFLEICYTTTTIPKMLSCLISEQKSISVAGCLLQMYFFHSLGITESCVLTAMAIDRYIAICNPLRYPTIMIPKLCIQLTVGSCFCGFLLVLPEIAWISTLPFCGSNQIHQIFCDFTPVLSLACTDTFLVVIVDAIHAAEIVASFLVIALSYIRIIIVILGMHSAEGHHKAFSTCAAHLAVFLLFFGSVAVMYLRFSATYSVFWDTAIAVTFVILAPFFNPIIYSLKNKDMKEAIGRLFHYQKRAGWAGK
How it was run: as §1

OR6M1 (Homo sapiens) = target: T12, OR6M1 (Homo sapiens) (UniProt Q8NGM8)
T12 sequence (whole entry): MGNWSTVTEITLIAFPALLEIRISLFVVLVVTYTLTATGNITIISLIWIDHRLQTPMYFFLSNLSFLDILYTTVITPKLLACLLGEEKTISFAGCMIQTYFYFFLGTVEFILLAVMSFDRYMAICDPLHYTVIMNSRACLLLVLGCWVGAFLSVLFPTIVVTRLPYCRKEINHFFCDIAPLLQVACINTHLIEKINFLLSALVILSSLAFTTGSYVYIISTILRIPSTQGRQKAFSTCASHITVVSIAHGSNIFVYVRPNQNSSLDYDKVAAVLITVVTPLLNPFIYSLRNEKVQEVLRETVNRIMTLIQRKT
How it was run: as §1

OR6N1 (Homo sapiens) = target: T13, OR6N1 (Homo sapiens) (UniProt Q8NGY5)
T13 sequence (whole entry): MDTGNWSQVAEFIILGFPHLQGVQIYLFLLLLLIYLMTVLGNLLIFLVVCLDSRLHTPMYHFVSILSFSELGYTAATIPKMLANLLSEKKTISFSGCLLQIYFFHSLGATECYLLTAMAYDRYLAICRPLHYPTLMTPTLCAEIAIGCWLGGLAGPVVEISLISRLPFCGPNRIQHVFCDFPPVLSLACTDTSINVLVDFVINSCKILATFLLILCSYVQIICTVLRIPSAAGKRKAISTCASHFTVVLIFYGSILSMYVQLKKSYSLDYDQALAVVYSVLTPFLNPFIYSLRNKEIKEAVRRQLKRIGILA
How it was run: as §1

OR6N2 (Homo sapiens) = target: T14, OR6N2 (Homo sapiens) (UniProt Q8NGY6)
T14 sequence (whole entry): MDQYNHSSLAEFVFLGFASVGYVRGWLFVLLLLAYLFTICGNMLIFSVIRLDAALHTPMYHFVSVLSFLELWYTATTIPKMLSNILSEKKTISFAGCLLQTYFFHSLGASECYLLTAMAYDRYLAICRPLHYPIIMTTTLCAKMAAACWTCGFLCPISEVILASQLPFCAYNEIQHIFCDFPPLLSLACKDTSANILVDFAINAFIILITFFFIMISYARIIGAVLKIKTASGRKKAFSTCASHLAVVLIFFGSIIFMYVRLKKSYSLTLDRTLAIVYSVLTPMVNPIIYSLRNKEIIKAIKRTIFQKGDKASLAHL
How it was run: as §1

OR6P1 (Homo sapiens) = target: T15, OR6P1 (Homo sapiens) (UniProt Q8NGX9)
T15 sequence (whole entry): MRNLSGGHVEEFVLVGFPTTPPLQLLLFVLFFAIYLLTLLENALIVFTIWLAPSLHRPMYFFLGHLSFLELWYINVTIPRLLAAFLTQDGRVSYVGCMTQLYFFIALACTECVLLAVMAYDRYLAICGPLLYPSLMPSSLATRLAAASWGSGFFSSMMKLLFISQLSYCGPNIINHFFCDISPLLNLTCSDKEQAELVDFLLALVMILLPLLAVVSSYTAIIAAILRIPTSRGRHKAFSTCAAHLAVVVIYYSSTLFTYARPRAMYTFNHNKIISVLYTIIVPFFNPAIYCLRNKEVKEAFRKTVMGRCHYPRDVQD
How it was run: as §1

OR6Q1 (Homo sapiens) = target: T16, OR6Q1 (Homo sapiens) (UniProt Q8NGQ2)
T16 sequence (whole entry): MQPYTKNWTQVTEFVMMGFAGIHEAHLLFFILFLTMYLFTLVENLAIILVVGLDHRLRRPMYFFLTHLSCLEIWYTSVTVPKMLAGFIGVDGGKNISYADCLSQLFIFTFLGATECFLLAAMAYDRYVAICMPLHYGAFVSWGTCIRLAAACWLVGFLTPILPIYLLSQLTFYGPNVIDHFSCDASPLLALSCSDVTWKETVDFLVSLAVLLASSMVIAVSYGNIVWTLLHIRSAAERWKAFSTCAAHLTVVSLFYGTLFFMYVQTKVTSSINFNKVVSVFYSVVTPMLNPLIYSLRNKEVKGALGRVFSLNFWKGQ
How it was run: as §1

OR6J1 (Homo sapiens) [2] = target: T17, OR6J1 (Homo sapiens) (UniProt Q8NGC5); remark: listed apart in the source
T17 sequence (whole entry): T8 sequence (whole entry) with P250S
How it was run: as §1

OR6K3 = system: T18, OR6K3
T18 sequence (whole entry): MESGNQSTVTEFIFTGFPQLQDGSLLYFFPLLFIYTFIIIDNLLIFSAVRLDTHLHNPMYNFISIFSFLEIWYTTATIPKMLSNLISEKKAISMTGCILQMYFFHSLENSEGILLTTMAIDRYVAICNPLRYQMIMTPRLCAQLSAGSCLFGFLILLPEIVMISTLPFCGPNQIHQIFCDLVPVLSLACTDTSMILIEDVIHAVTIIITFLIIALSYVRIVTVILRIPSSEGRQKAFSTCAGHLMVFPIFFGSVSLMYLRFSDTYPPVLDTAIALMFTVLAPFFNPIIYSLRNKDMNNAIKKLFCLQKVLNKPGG
How it was run: as §1

OR6M1 R224C = system: T19, OR6M1 R224C
T19 sequence (whole entry): T12 sequence (whole entry) with R224C
How it was run: as §1

OR6M1 T276K = system: T20, OR6M1 T276K
T20 sequence (whole entry): T12 sequence (whole entry) with T276K
How it was run: as §1

Measured: odorant receptor agonist call

CCC(S)C(C)CO (centres undefined)
not listed: OR6J1 (Homo sapiens) [2] | OR6K3 | OR6M1 R224C | OR6M1 T276K
inactive: all other assays above

CCC1OC(C)=C(O)C1=O (centres undefined)
not listed: OR6J1 (Homo sapiens) [1] | OR6K3 (Homo sapiens)
inactive: all other assays above
